Measured values reported in ChEMBL document CHEMBL1177643, “Synthesis, DNA-binding ability and anticancer activity of benzothiazole/benzoxazole-pyrrolo[2,1-c][1,4]benzodiazepine conjugates” (Bioorg Med Chem, 2010).

Columns and labels:
BT-549 = assay: Growth inhibition of human BT549 cells after 48 hrs by sulforhodamine B assay; assay type: functional; settings: BT-549, 48 h
Outline: (§1)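 Dose–response in each cell line over at least five concentrations at 10-fold dilutions, with 48 h continuous exposure and sulforhodamine B read-out.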

UO-31 = assay: Growth inhibition of human UO31 cells after 48 hrs by sulforhodamine B assay; assay type: functional; settings: UO-31, 48 h
Outline: (§2)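 Panel of 60 human cancer cell lines; for each compound, dose–response curves per cell line measured at a minimum of five concentrations at 10-fold dilutions. Cells exposed continuously to drug for 48 h, and growth was read out by sulforhodamine B staining.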

EKVX = assay: Growth inhibition of human EKVX cells after 48 hrs by sulforhodamine B assay; assay type: functional; outline: as §1
HCT-116 = assay: Growth inhibition of human HCT116 cells after 48 hrs by sulforhodamine B assay; assay type: functional; settings: HCT-116, 48 h; outline: as §2
[1] = Growth inhibition of human […] cells after 48 hrs by sulforhodamine B assay; assay type: functional; outline: as §2
CCRF-CEM = assay: Growth inhibition of human CCRF-CEM cells after 48 hrs by sulforhodamine B assay; assay type: functional; outline: as §1
SK-MEL-2 = assay: Growth inhibition of human SK-MEL-2 cells after 48 hrs by sulforhodamine B assay; assay type: functional; settings: SK-MEL-2, 48 h; outline: as §2
Malme-3M = assay: Growth inhibition of human MALME-3M cells after 48 hrs by sulforhodamine B assay; assay type: functional; outline: as §2
MDA-MB-435 = assay: Growth inhibition of human MDA-MB-435 cells after 48 hrs by sulforhodamine B assay; assay type: functional; settings: MDA-MB-435, 48 h; outline: as §2
CAKI-1 = assay: Growth inhibition of human Caki1 cells after 48 hrs by sulforhodamine B assay; assay type: functional; settings: CAKI-1, 48 h; outline: as §1
A-375 [2] = assay: Cell cycle arrest in human A375 cells assessed as accumulation at S phase at 2 uM after 24 hrs using propidium iodide staining by flow cytometry; assay type: functional
Outline: (§3)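 A375 cells (5×10^5) grown 24 h, then exposed to compound 24 h (DMSO control). Trypsin–EDTA harvest, fixed in ice-cold 70% ethanol at 4 °C 30 min, RNase A 37 °C 30 min, propidium iodide staining. DNA content measured by flow cytometry on 20,000 events, gated as sub-G1/G0, G1, S and G2/M.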

SW-620 = assay: Growth inhibition of human SW620 cells after 48 hrs by sulforhodamine B assay; assay type: functional; settings: SW-620, 48 h; outline: as §2
Calf thymus DNA = assay: Binding affinity to calf thymus duplex-form DNA assessed as melting temperature at 1:5 compound/DNA ratio after 18 hrs; assay type: nucleic-acid assay; settings: Bos taurus
SNB-75 = assay: Growth inhibition of human SNB75 cells after 48 hrs by sulforhodamine B assay; assay type: functional; settings: SNB-75, 48 h; outline: as §2
HOP-62 = assay: Growth inhibition of human HOP62 cells after 48 hrs by sulforhodamine B assay; assay type: functional; settings: HOP-62, 48 h; outline: as §2
IGROV-1 = assay: Growth inhibition of human IGROV1 cells after 48 hrs by sulforhodamine B assay; assay type: functional; settings: IGROV-1, 48 h; outline: as §2
SF-539 = assay: Growth inhibition of human SF539 cells after 48 hrs by sulforhodamine B assay; assay type: functional; settings: SF-539, 48 h; outline: as §2
SK-OV-3 = assay: Growth inhibition of human SKOV3 cells after 48 hrs by sulforhodamine B assay; assay type: functional; settings: SK-OV-3, 48 h; outline: as §2
Hs-578T = assay: Growth inhibition of human Hs 578T cells after 48 hrs by sulforhodamine B assay; assay type: functional; outline: as §2
HOP-92 = assay: Growth inhibition of human HOP92 cells after 48 hrs by sulforhodamine B assay; assay type: functional; settings: HOP-92, 48 h; outline: as §2
A-375 [3] = assay: Cell cycle arrest in human A375 cells assessed as accumulation at G2/M phase at 2 uM after 24 hrs using propidium iodide staining by flow cytometry; assay type: functional; outline: as §3
M14 = assay: Growth inhibition of human M14 cells after 48 hrs by sulforhodamine B assay; assay type: functional; settings: M14, 48 h; outline: as §2
HCC 2998 = assay: Growth inhibition of human HCC2998 cells after 48 hrs by sulforhodamine B assay; assay type: functional; settings: HCC 2998, 48 h; outline: as §2
A-375 [4] = assay: Cell cycle arrest in human A375 cells assessed as accumulation at G0 phase at 2 uM after 24 hrs using propidium iodide staining by flow cytometry; assay type: functional; outline: as §3
U-251 = assay: Growth inhibition of human U251 cells after 48 hrs by sulforhodamine B assay; assay type: functional; settings: U-251, 48 h; outline: as §2
SF-295 = assay: Growth inhibition of human SF295 cells after 48 hrs by sulforhodamine B assay; assay type: functional; settings: SF-295, 48 h; outline: as §2
OVCAR-3 = assay: Growth inhibition of human OVCAR-3 cells after 48 hrs by sulforhodamine B assay; assay type: functional; settings: OVCAR-3, 48 h; outline: as §2
SNB-19 = assay: Growth inhibition of human SNB19 cells after 48 hrs by sulforhodamine B assay; assay type: functional; settings: SNB-19, 48 h; outline: as §2
T47D = assay: Growth inhibition of human T47D cells after 48 hrs by sulforhodamine B assay; assay type: functional; outline: as §2
HT-29 = assay: Growth inhibition of human HT-29 cells after 48 hrs by sulforhodamine B assay; assay type: functional; settings: HT-29, 48 h; outline: as §2
UACC-257 = assay: Growth inhibition of human UACC257 cells after 48 hrs by sulforhodamine B assay; assay type: functional; settings: UACC-257, 48 h; outline: as §2
MDA-MB-231 = assay: Growth inhibition of human MDA-MB-231 cells after 48 hrs by sulforhodamine B assay; assay type: functional; settings: MDA-MB-231, 48 h; outline: as §2
MCF7 = assay: Growth inhibition of human MCF7 cells after 48 hrs by sulforhodamine B assay; assay type: functional; settings: MCF7, 48 h; outline: as §2
NCI-H322M = assay: Growth inhibition of human NCI-H322M cells after 48 hrs by sulforhodamine B assay; assay type: functional; outline: as §2
OVCAR-5 = assay: Growth inhibition of human OVCAR5 cells after 48 hrs by sulforhodamine B assay; assay type: functional; settings: OVCAR-5, 48 h; outline: as §2
RXF 393 = assay: Growth inhibition of human RXF393 cells after 48 hrs by sulforhodamine B assay; assay type: functional; settings: RXF 393, 48 h; outline: as §2
COLO 205 = assay: Growth inhibition of human COLO205 cells after 48 hrs by sulforhodamine B assay; assay type: functional; settings: COLO 205, 48 h; outline: as §1
NCI/ADR-RES = assay: Growth inhibition of human NCI/ADR-RES cells after 48 hrs by sulforhodamine B assay; assay type: functional; outline: as §2
ACHN = assay: Growth inhibition of human ACHN cells after 48 hrs by sulforhodamine B assay; assay type: functional; outline: as §1
A549 = assay: Growth inhibition of human A549 cells after 48 hrs by sulforhodamine B assay; assay type: functional; settings: A549, 48 h; outline: as §1
NCI-H460 = assay: Growth inhibition of human NCI-H460 cells after 48 hrs by sulforhodamine B assay; assay type: functional; settings: NCI-H460, 48 h; outline: as §2
SK-MEL-28 = assay: Growth inhibition of human SK-MEL-28 cells after 48 hrs by sulforhodamine B assay; assay type: functional; settings: SK-MEL-28, 48 h; outline: as §2
TK-10 = assay: Growth inhibition of human TK10 cells after 48 hrs by sulforhodamine B assay; assay type: functional; settings: TK-10, 48 h; outline: as §2
K562 = assay: Growth inhibition of human K562 cells after 48 hrs by sulforhodamine B assay; assay type: functional; settings: K562, 48 h; outline: as §2
HCT-15 = assay: Growth inhibition of human HCT15 cells after 48 hrs by sulforhodamine B assay; assay type: functional; settings: HCT-15, 48 h; outline: as §2

COc1cc(-c2nc3ccccc3s2)ccc1OCCCCOc1cc2c(cc1OC)C(=O)N1CCC[C@H]1C=N2
GI50 (BT-549): 282 nM | GI50 (UO-31): 1230 nM | GI50 (EKVX): 1740 nM | GI50 (HCT-116): 525 nM | GI50 [1]: 309 nM | GI50 (CCRF-CEM): 339 nM | GI50 (SK-MEL-2): 1230 nM | GI50 (Malme-3M): 1550 nM | GI50 (MDA-MB-435): 1350 nM | GI50 (CAKI-1): 575 nM | Activity (A-375 [2]): 5% | GI50 (SW-620): 794 nM | ΔTm (Calf thymus DNA): 0.5 °C | GI50 (SNB-75): 1230 nM | GI50 (HOP-62): 1410 nM | GI50 (IGROV-1): 3090 nM | GI50 (SF-539): 537 nM | GI50 (SK-OV-3): 2400 nM | GI50 (Hs-578T): 1020 nM | GI50 (HOP-92): 263 nM | Activity (A-375 [3]): 4.45% | GI50 (M14): 1230 nM | GI50 (HCC 2998): 646 nM | Activity (A-375 [4]): 20.86% | GI50 (U-251): 417 nM | GI50 (SF-295): 1910 nM | GI50 (OVCAR-3): 724 nM | GI50 (SNB-19): 1620 nM | GI50 (T47D): 257 nM | GI50 (HT-29): 537 nM | GI50 (UACC-257): 2190 nM | GI50 (MDA-MB-231): 525 nM | GI50 (MCF7): 407 nM | GI50 (NCI-H322M): 2570 nM | GI50 (OVCAR-5): 501 nM | GI50 (RXF 393): 240 nM | GI50 (COLO 205): 692 nM | GI50 (NCI/ADR-RES): 1910 nM | GI50 (ACHN): 776 nM | GI50 (A549): 2690 nM | GI50 (NCI-H460): 646 nM | GI50 (SK-MEL-28): 2140 nM | GI50 (TK-10): 1510 nM | GI50 (K562): 339 nM | GI50 (HCT-15): 1320 nM

COc1cc2c(cc1OCCCCC(=O)Nc1ccc(-c3nc4ccccc4s3)cc1)N=C[C@@H]1CCCN1C2=O
GI50 (BT-549): 1120 nM | GI50 (UO-31): 1660 nM | GI50 (EKVX): 2450 nM | GI50 (HCT-116): 1860 nM | GI50 [1]: 1450 nM | GI50 (CCRF-CEM): 1200 nM | GI50 (SK-MEL-2): 1950 nM | GI50 (Malme-3M): 1910 nM | GI50 (MDA-MB-435): 1780 nM | GI50 (CAKI-1): 2190 nM | Activity (A-375 [2]): 6.15% | GI50 (SW-620): 1620 nM | ΔTm (Calf thymus DNA): 0.5 °C | GI50 (SNB-75): 1820 nM | GI50 (HOP-62): 2450 nM | GI50 (IGROV-1): 692 nM | GI50 (SF-539): 1580 nM | GI50 (SK-OV-3): 4470 nM | GI50 (Hs-578T): 2750 nM | GI50 (HOP-92): 1740 nM | Activity (A-375 [3]): 5.41% | GI50 (M14): 1550 nM | GI50 (HCC 2998): 1580 nM | Activity (A-375 [4]): 15.1% | GI50 (U-251): 1910 nM | GI50 (SF-295): 550 nM | GI50 (OVCAR-3): 1860 nM | GI50 (SNB-19): 2690 nM | GI50 (T47D): 1950 nM | GI50 (HT-29): 2140 nM | GI50 (UACC-257): 1740 nM | GI50 (MDA-MB-231): 2090 nM | GI50 (MCF7): 724 nM | GI50 (NCI-H322M): 2820 nM | GI50 (OVCAR-5): 3550 nM | GI50 (RXF 393): 1620 nM | GI50 (COLO 205): 1700 nM | GI50 (NCI/ADR-RES): 11000 nM | GI50 (ACHN): 3020 nM | GI50 (A549): 3390 nM | GI50 (NCI-H460): 1660 nM | GI50 (SK-MEL-28): 2240 nM | GI50 (TK-10): 3240 nM | GI50 (K562): 1740 nM | GI50 (HCT-15): 2820 nM
